Data: ChEMBL document CHEMBL1126868, “Inhibitors of blood platelet cAMP phosphodiesterase. 4. Structural variation of the side-chain terminus of water-soluble 1,3-dihydro-2H-imidazo[4,5-b]quinolin-2-one derivatives” (J Med Chem, 1993)
“And” between values parts separate entries of the source, which are not always exact repeats. Equal entries are not always repeated.

Tests used:
Homo sapiens [1] = organism: Homo sapiens; test: Inhibition of human platelet aggregation induced by ADP after 3 min incubation with platelet rich plasma; format: functional; conditions: 0.05 h
Outline: (§1)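 Human platelet-rich plasma was preincubated with drug for 3 min (standard) or 15 min, then aggregation was induced with 5.86 μM ADP. Aggregation at a range of drug concentrations was compared with vehicle-treated controls, and IC50 was taken from dose-response curves. Values are single, duplicate or triplicate (with SD) determinations.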

[2] = % metabolized in monkey S-9 after 2 hours (1 ug/ml); format: ADME; conditions: simiiformes, monkey S-9 fraction; read-out: Activity
Outline: (§2)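 Monkey liver homogenised at 0 °C in 3 volumes isotonic KCl (0.05 M phosphate, pH 7.4), spun 9000g 30 min to give S-9. Triplicate incubations at 37 °C for 2 h with cofactor mix (glucose-6-phosphate, NADP, nicotinamide, MgCl2), final drug 1 or 10 μg/mL. Parent measured by fluorescence HPLC after MeOH protein precipitation; % metabolized = 100% minus % remaining at 2 h versus t=0.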

Homo sapiens [3] = organism: Homo sapiens; test: Inhibition of human platelet aggregation induced by ADP after 15 min incubation with platelet rich plasma; format: functional; conditions: 0.25 h; outline: as §1
Phosphodiesterase 3 [4] = target: T1, Phosphodiesterase 3 (Homo sapiens, UniProt Q14432+Q13370); test: Inhibition of human platelet aggregation cAMP PDE in vitro; format: functional
Outline: (§3)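 Human platelet cAMP PDE assay run as in an earlier protocol, except that the [3H]adenosine product was resolved on DEAE Sephadex. Values are means of duplicate (deviation under 50% of mean) or triplicate determinations.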

[5] = half-life (t1/2 min); format: ADME; conditions: for T1/2: 2 h
Outline: (§4)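 Same monkey liver S-9 incubation (37 °C, final drug 1 or 10 μg/mL, triplicate). Aliquots taken at 0, 15, 30, 60, 90 and 120 min, quenched with MeOH and analysed for parent by fluorescence HPLC peak height. Half-life = ln 2 divided by the slope of a least-squares linear regression of peak height against time.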

[6] = Aqueous solubility; format: physicochemical; conditions: read-out: S
Outline: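 A 10-mg sample was placed in 0.5 mL water and diluted stepwise up to 10 mL, or until it dissolved. Solubility is reported in mg/mL.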

[7] = % metabolized in monkey S-9 after 2 hours (10 ug/ml); format: ADME; conditions: simiiformes, monkey S-9 fraction; read-out: Activity; outline: as §2
Phosphodiesterase 3 [8] = target: T1, Phosphodiesterase 3; test: Inhibition of human blood platelet c-AMP phosphodiesterase; format: functional; outline: as §3
[9] = t1/2 (min); format: ADME; outline: as §4
[10] = % metabolized in monkey S-9 after 2 hours (10 ug/mL); format: ADME; conditions: simiiformes, monkey S-9 fraction; read-out: Activity; outline: as §2

Structure (SMILES)	IC50 (Homo sapiens [1]) [nM]	metabolised at 2 h, 1 ug/ml [2] [%]	IC50 (Homo sapiens [3]) [nM]	IC50 (Phosphodiesterase 3 [4]) [nM]	half-life [5] [h]	solubility [6] [µg/mL]	metabolised at 2 h, 10 ug/ml [7] [%]	T1/2 [5]	IC50 (Phosphodiesterase 3 [8]) [nM]	half-life [9] [h]	metabolised at 2 h, 10 ug/mL [10] [%]
Cl.Oc1nc2cc3cc(OCCCc4nnnn4C4CCN(Cc5ccc(F)cc5)CC4)ccc3[nH]c-2n1	32	4.9	8	1.03	24.6	> 10000	–	–	–	–	–
Cl.O=S(=O)(CCCOc1ccc2[nH]c3nc(O)nc-3cc2c1)N1CCN(Cc2ccccc2)CC1	130	67.7	60	5.42	–	> 20000	21.2	–	–	–	–
Cl.O=C(NCCCOc1ccc2[nH]c3nc(O)nc-3cc2c1)N1CCN(Cc2ccccc2)CC1	310	–	50	1.11	2.17	> 20000	46.8	–	–	–	–
CCC(CC)CN1CCN(S(=O)(=O)CCCOc2ccc3[nH]c4nc(O)nc-4cc3c2)CC1.Cl	160	–	40	5.14	2.87	> 10000	38.8	–	–	–	–
CCC(CC)CN1CCC(S(=O)(=O)CCCOc2ccc3[nH]c4nc(O)nc-4cc3c2)CC1.Cl	39	17	9	1.13	6.08	< 10000	22.4	7.05 h	–	–	–
Cl.O=S(=O)(CCCOc1ccc2[nH]c3nc(O)nc-3cc2c1)N1CCN(CC2CCCCC2)CC1	110	–	60	2.56	2.02	> 20000	49.4	–	–	–	–
Cl.O=C(NCCCOc1ccc2[nH]c3nc(O)nc-3cc2c1)N1CCN(Cc2ccc(F)cc2)CC1	350	–	50	2.78	1.08	> 20000	70	–	–	–	–
Cl.Oc1nc2cc3cc(OCCCc4nnnn4C4CCN(CC5CCCCC5)CC4)ccc3[nH]c-2n1	16	22.9	3	0.81	5.13	> 10000	–	–	–	–	–
Cl.O=C(NCCCOc1ccc2[nH]c3nc(O)nc-3cc2c1)N1CCN(CC2CCCCC2)CC1	72	58.5	18	1.13	–	> 20000	23.6	–	–	–	–
Cl.O=S(=O)(CCCOc1ccc2[nH]c3nc(O)nc-3cc2c1)C1CCN(Cc2ccc(F)cc2)CC1	20	–	8.4	–	–	> 10000	–	–	1	2	53
CCC(CC)CN1CCC(n2nnnc2CCCOc2ccc3[nH]c4nc(O)nc-4cc3c2)CC1.Cl	12	31.3	3	0.81	3.37	> 10000	–	–	–	–	–
O=C(CCCOc1ccc2[nH]c3nc(O)nc-3cc2c1)N1CCN(CC2CCCCC2)CC1	–	40.6	–	–	–	–	21.7	5.55 h and 2.4 h	–	–	–
Cl.Oc1nc2cc3cc(OCCCc4nnnn4C4CCN(Cc5ccccc5)CC4)ccc3[nH]c-2n1	39	7.2	4	0.84	15.8	> 10000	–	–	–	–	–
CCC(CC)CN1CCN(C(=O)NCCCOc2ccc3[nH]c4nc(O)nc-4cc3c2)CC1.Cl	42	–	7	1.25	2.68	> 20000	37.3	–	–	–	–
Cl.O=S(=O)(CCCOc1ccc2[nH]c3nc(O)nc-3cc2c1)C1CCN(CC2CCCCC2)CC1	30	–	8.4	1.13	7.55	> 10000	15.2	–	–	–	–
Cl.O=C(NCCCOc1ccc2[nH]c3nc(O)nc-3cc2c1)N1CCN(Cc2cccs2)CC1	160	–	–	–	–	> 10000	–	–	–	–	–
Cl.O=S(=O)(CCCOc1ccc2[nH]c3nc(O)nc-3cc2c1)C1CCN(Cc2ccccc2)CC1	25	25.2	6.4	0.63	–	> 10000	9.6	–	–	–	–
Cl.Oc1nc2cc3cc(OCCCc4nnnn4C4CCN(CC5CCCC5)CC4)ccc3[nH]c-2n1	9	–	–	–	–	3000	–	–	–	–	–
Cl.O=S(=O)(CCCOc1ccc2[nH]c3nc(O)nc-3cc2c1)C1CCN(Cc2cccc(C(F)(F)F)c2)CC1	38	–	–	–	–	< 5000	–	–	–	–	–
CCCC(CCC)CN1CCC(S(=O)(=O)CCCOc2ccc3[nH]c4nc(O)nc-4cc3c2)CC1.Cl	230	–	–	–	–	1000	–	–	–	–	–
CC(C)CN1CCN(C(=O)NCCCOc2ccc3[nH]c4nc(O)nc-4cc3c2)CC1.Cl	180	–	–	–	–	> 20000	–	–	–	–	–
Cl.O=S(=O)(CCCOc1ccc2[nH]c3nc(O)nc-3cc2c1)N1CCN(Cc2ccc(F)cc2)CC1	280	29.4	35	4.96	6.75	> 20000	18	4.02 h	–	–	–
Cl.O=S(=O)(CCCOc1ccc2[nH]c3nc(O)nc-3cc2c1)N1CCN(c2nc3ccccc3o2)CC1	2410	–	–	–	–	> 20000	–	–	–	–	–
CC(C)CN1CCC(n2nnnc2CCCCOc2ccc3[nH]c4nc(O)nc-4cc3c2)CC1.Cl	9	–	–	–	–	> 10000	–	–	–	–	–
Cl.O=S(=O)(CCCOc1ccc2[nH]c3nc(O)nc-3cc2c1)C1CCN(CC2CCCCO2)CC1 (centres undefined)	34	–	–	–	–	> 10000	–	–	–	–	–
